Bioassay records: PubChem, Sanford-Burnham Center for Chemical Genomics
Only some compounds are listed: those with a hit (about 3.1% of all), similar ones and a draw of the others.
SENP8 block-1: SENP8 protease inhibitors, primary screen, biochemical, luminescence. Sentrin-specific protease 8 (Homo sapiens), Q96LD8. purified SENP8, Z-RLRGG-aminoluciferin cleavage. inhibition, % at 10 µM. hit rate 1.2% among 330,000. AID 2540, 2010; in the data active = inhibition above about 50%
SENP6 inh: SENP6 protease inhibitors, primary screen, biochemical, luminescence, uHTS; AID 2599, 2010; inhibition, % at 10 µM; Recombinant SENP6 catalytic domain, aminoluciferin luminescence; hit rate 1.8% among 330,000; Sentrin-specific protease 6 (Homo sapiens), Q9GZR1;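 active = inhibition above about 50% at the single tested dose, limit read from the data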;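 also: plate controls were DMSO wells with enzyme for no effect and DMSO wells lacking enzyme for full effect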
Target sequence (Q9GZR1 628-1112 limits assumed): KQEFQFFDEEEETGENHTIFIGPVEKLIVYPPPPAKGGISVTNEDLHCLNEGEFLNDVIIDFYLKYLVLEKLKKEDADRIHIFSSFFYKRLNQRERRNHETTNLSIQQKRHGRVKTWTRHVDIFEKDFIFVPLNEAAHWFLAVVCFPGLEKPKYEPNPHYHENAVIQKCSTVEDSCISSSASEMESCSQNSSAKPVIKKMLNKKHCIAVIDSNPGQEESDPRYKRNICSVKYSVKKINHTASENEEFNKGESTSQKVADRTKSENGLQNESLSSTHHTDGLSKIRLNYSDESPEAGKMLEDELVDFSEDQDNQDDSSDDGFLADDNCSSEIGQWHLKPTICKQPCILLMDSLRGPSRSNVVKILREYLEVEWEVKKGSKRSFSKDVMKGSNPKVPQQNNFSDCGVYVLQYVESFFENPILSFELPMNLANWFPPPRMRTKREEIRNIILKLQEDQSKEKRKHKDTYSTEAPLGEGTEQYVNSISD
Apaf1 inhib: inhibitors of human Apaf-1 apoptosome, primary screen, biochemical, DEVD-Rh110 fluorescence, uHTS | Apoptotic protease-activating factor 1 (Homo sapiens), O14727 | reconstituted apoptosome caspase-3 activity | inhibition, % at 20 µM | hit rate 0.71% among 330,000 | AID 489030, 2010; active = inhibition of at least 40% at 20 µM;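 also: plate controls were DMSO wells for no effect and DEVD-CHO caspase inhibitor wells for full effect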
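Material: biochemical Apaf-1 apoptosome reconstitution. Medium: Hepes buffer, pH 7.5. Also added: cytochrome c activation, bis-DEVD rhodamine 110 substrate. Timing: 30 min compound preincubation, 50 min activation, room temperature. Measured by: rhodamine 110 fluorescence at Ex 480/Em 540 nm.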
UBC13 inh: UBC13 polyubiquitin chain formation inhibitors, primary screen, biochemical, TR-FRET, uHTS | Ubiquitin-conjugating enzyme E2 N (Homo sapiens), P61088 | AID 485273, 2010 | inhibition, % at 20 µM | hit rate 0.47% among 330,000; in the data active = inhibition above about 45%, passing the limit was not always enough
Target sequence (P61088 whole entry, looked up): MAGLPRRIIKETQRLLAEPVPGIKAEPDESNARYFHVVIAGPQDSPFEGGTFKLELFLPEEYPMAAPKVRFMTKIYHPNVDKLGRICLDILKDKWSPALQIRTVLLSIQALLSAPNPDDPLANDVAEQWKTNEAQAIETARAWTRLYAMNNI
SENP8 block-2: human SENP8 protease inhibitors, primary screen, biochemical, fluorescence, Nedd8 protein substrate, uHTS; inhibition, % at 20 µM; Sentrin-specific protease 8 (Homo sapiens), Q96LD8; recombinant SENP8; hit rate 0.64% among 360,000; AID 602440, 2012; in the data active = inhibition mostly above about 40%, no sharp cut-off; inactive = mostly below about 27%
SENP7 inh: SENP7 protease inhibitors, primary screen, biochemical, luminescence, uHTS. inhibition, % at 5 µM. hit rate 1.5% among 330,000. recombinant SENP7, Z-RLRGG-aminoluciferin luminescence, 40 min;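 active = inhibition above about 50% at the single test dose, limit read from the data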;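 also: plate controls were DMSO with enzyme for no effect and no enzyme buffer wells for full effect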
SENP8 inh conf: human SENP8 protease inhibitors, confirmation, biochemical, Nedd8 protein substrate, single concentration | purified SENP8, Nedd8-AMC/pro-Nedd8 cleavage fluorescence, 30 min | hit rate 15% among 1,400 | AID 624319, 2012 | inhibition, % at 25 µM | shares compounds with SENP8 block-2; in the data active = inhibition mostly above about 39%, no sharp cut-off; inactive = mostly below about 34%
Numbers without * were called inactive; nt = no result shown; ! = not confirmed by another sample.

SMILES	SENP8 block-1	SENP6 inh	Apaf1 inhib	UBC13 inh	SENP8 block-2	SENP7 inh	SENP8 inh conf
O=[N+]([O-])c1ccc(S(=O)(=O)N2CCN(Cc3c[nH]c4ccccc34)CC2)cc1	5	3	2	8	59*	3	24
O=C(O)c1cc(Cl)ccc1OS(=O)(=O)c1ccc(Cl)s1	-9	22	3	6	0	4	nt
CCc1cccc2c(C(=O)C(NCCCOC)c3ccccc3)c[nH]c12 (stereo not drawn)	-5	-19	5	28	5	13	nt
COc1cc(OC)c(NC(=O)[C@@H]2CCC(=O)N2C2OC(=O)c3c2ccc(OC)c3OC)cc1Cl (stereo partly drawn)	1	-2	-4	1	51*	-10	7
COc1ccc(NCc2ccc([N+](=O)[O-])s2)c(OC)c1	nt	nt	nt	nt	57*	nt	78*
COc1ccc(OC2(C)CCN(Cc3ccccc3OC(F)F)C2)cc1 (stereo not drawn)	nt	nt	nt	nt	11	nt	nt
O=[N+]([O-])c1cc(C(F)(F)F)cc([N+](=O)[O-])c1N1CCN(S(=O)(=O)c2ccccc2)CC1	-4	-6	15	7	40*	0	10
COc1ccc(C2CC(=O)c3c(O)cc(O)cc3O2)cc1O (stereo not drawn)	nt	nt	nt	nt	41*	nt	8
CC1(C(=O)N2CCCCC2)CCN1C(=O)c1ccccc1CCc1ccccc1 (stereo not drawn)	nt	nt	nt	nt	8	nt	nt
CC1(C(=O)NCc2ccco2)Cc2c(-c3ccccc3)ccnc2O1 (stereo not drawn)	nt	nt	nt	nt	20	nt	nt
COc1c2occc2c(OC)c2c(=O)cc(C)oc12	0	-20	-1	16	-6	-1	nt
CCCn1cnnc1CNC(=O)[C@H]1O[C@@H](n2ccc(=O)[nH]c2=O)[C@H](O)[C@@H]1O	nt	nt	nt	nt	7	nt	nt
Cc1ccc(S(=O)(=O)N(CC(=O)Nc2ccc(Cl)c([N+](=O)[O-])c2)C2CCCCC2)cc1	2	0	0	-1	45*	10	18
CC(C)=CCc1cc([C@@H]2COc3c(ccc4c3C=CC(C)(C)O4)C2)c(O)cc1O	-1	-9	-5	-11	48*	4	24
OC(c1ccc(F)c(F)c1)c1nc(-c2csc3ccccc23)cs1 (stereo not drawn)	nt	nt	nt	nt	13	nt	nt
CC1OC(C2CCCCC2)Cc2[nH]c(=S)[nH]c(=O)c21 (stereo not drawn)	nt	nt	nt	nt	7	nt	nt
CCN(CC)S(=O)(=O)c1ccc(/C=C/C(=O)Nc2ccc(N3CCOCC3)cc2)cc1	-8	-4	6	-17	42*	-2	23
COc1ccccc1N1C(=O)C2C(c3ccc(F)cc3)NN(C(=O)c3ccc(C)cc3)C2C1=O (stereo not drawn)	-1	-13	-2	-5	44*	6	21
O=C1NC(=O)C2C3OC(C(Br)C3Br)C12 (stereo not drawn)	nt	nt	nt	nt	20	nt	nt
COC(=O)CNC(=O)c1ccccc1	1	4	13	-1	51*	7	5
O=[N+]([O-])c1c(NCCCO)cc(SCc2ccco2)c2nonc12	11	45	10	-26	42*	14	29
O=c1[nH]n2c(=O)c3c([nH]c2c1N=Nc1cccc(C(F)(F)F)c1)CCCC3	-6	5	30	-117	56*	-6	24
O=C(COC(=O)c1cc(S(=O)(=O)N2CCc3ccccc3C2)ccc1Cl)NCc1ccco1	4	19	43*	1	42*	18	57*
O=C(Nc1ccn(Cc2ccccc2F)n1)c1ccc(COc2ccccc2Cl)cc1	-2	-8	-1	16	23	-4	nt
CCc1ccccc1N1C(=O)C2CC(C)=C(C)CC2C1=O (stereo not drawn)	0	-19	-4	5	41*	0	3
SMILES	SENP8 block-1	SENP6 inh	Apaf1 inhib	UBC13 inh	SENP8 block-2	SENP7 inh	SENP8 inh conf
OCCN1CCN(C(=S)c2ccc(Cl)c(Cl)c2)CC1	5	26	13	-2	42*	4	34*
O=C1SCCN1N=Cc1ccc([N+](=O)[O-])o1	nt	nt	nt	nt	55*	nt	18
CC(=O)Nc1ccc(NC(=O)COC(=O)c2ccc([N+](=O)[O-])o2)cc1	12	15	-5	-3	34*	12	85*
O=C(Nc1c(C(=O)Nc2cccc(F)c2)oc2ccccc12)c1ccc2c(c1)OCO2	-5	3	-5	29	-138	-4	nt
CC(C)Sc1nc(-c2cccs2)nc2cc(Cl)ccc12	nt	nt	nt	nt	-206	nt	nt
O=C(O)CCC1OC(=O)C(O)=C1c1ccccc1 (stereo not drawn)	-3	-3	-12	-6	40*	5	7
Cc1cccc(C)c1NC(=O)C1(C)CN(S(C)(=O)=O)CC(=O)N1CCc1ccc(O)cc1 (stereo not drawn)	nt	nt	nt	nt	18	nt	nt
CSc1ccc(Cn2c(C)c(C(=O)NCc3ccc(F)cc3)sc2=O)cc1	nt	nt	nt	nt	-3	nt	nt
CC(=O)c1ccc(OCC(=O)Nc2ccc3c(c2)OCO3)cc1	nt	nt	nt	nt	13	nt	nt
Cc1csc2c(=O)sc(NC(=O)c3ccco3)nc12	-7	2	-11	12	-96	-1	nt
COc1ccc(CN2CC[C@@H]3CN(C(C)=O)[C@H](c4ccccc4Br)C[C@@H]32)cc1	nt	nt	nt	nt	12	nt	nt
CCOC(=O)Nc1ccc2c(c1)C(=NNC(=S)NC)c1ccccc1-2	nt	nt	nt	nt	36	nt	nt
Cc1nc(-c2ccc(NC(=O)/C=C\C(=O)O)cc2)cs1	9	-18	-2	-9	16	-6	nt
CN1CCN(c2ccc3sc(-n4ccc5ccccc54)nc3c2)CC1	nt	nt	nt	nt	-26	nt	nt
CC(C)c1cccc(-c2csc(C(C)(O)c3ccncc3)n2)c1 (stereo not drawn)	nt	nt	nt	nt	5	nt	nt
COc1ccccc1NC(=O)c1cn(C)c(=O)c2cc(OC)c(OC)cc12	-7	-9	9	-9	42*	-10	63*
Cc1ccc(CN2CC(C(=O)O)CC2=O)cc1 (stereo not drawn)	0	-3	-3	8	40*	4	21
CC1=NN(c2ccccc2)C(=O)C1C=Nc1ccc(N(C)C)cc1 (stereo not drawn)	-8	-4	38	-21	17*	-7	14
Cc1ccc(Nc2cc(C)c(O)c(C)c2)cc1	2	8	8	-22	48*	8	67*
CCOC(=O)C1=C[C@@H](CC)N(S(=O)(=O)c2ccccc2)[C@H]1c1ccccc1	nt	nt	nt	nt	-11	nt	nt
CC(=O)c1c(C)[nH]c(C(=O)OCC(=O)NC(C)c2ccccc2)c1C (stereo not drawn)	nt	nt	nt	nt	2	nt	nt
